Assay results published in ChEMBL document CHEMBL4689842, “EUbOPEN Chemogenomics Library wave 1” (2021).

Tested on: U2OS
Assay: Multiplex assay against U2OS
Format: toxicity, cell-based
Conditions: human
In short: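 Four dyes were applied at seeding to live cells: Hoechst33342, BioTracker Green Microtubule Cytoskeleton Dye, MitoTracker Red and Annexin V Alexa Fluor 680. Imaging after compound addition used a CQ1 microscope at 37°C and 5% CO2. CellPathfinder machine-learning gating then sorted cells into Hoechst high-intensity objects or normal cells, normal cells into healthy, pyknosed or fragmented nuclei, and pyknosed cells into mitotic or apoptotic, with tubulin, mitochondrial-mass and membrane-permeability phenotypes given as per cents of healthy-nucleus cells.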

[1] = 12 h, 1 µM, compound concentration 1 uM, replicate 1
[2] = 12 h, 1 µM, compound concentration 1 uM, replicate 2
[3] = 12 h, 10 µM, compound concentration 10 uM, replicate 1
[4] = 12 h, 10 µM, compound concentration 10 uM, replicate 2
[5] = 24 h, 1 µM, compound concentration 1 uM, replicate 1
[6] = 24 h, 1 µM, compound concentration 1 uM, replicate 2
[7] = 24 h, 10 µM, compound concentration 10 uM, replicate 1
[8] = 24 h, 10 µM, compound concentration 10 uM, replicate 2
[9] = 48 h, 1 µM, compound concentration 1 uM, replicate 1
[10] = 48 h, 1 µM, compound concentration 1 uM, replicate 2
[11] = 48 h, 10 µM, compound concentration 10 uM, replicate 1
[12] = 48 h, 10 µM, compound concentration 10 uM, replicate 2

## O=C(Nc1cccnn1)N1CCC(=Cc2cccc(Oc3ccc(C(F)(F)F)cn3)c2)CC1
[1]
  Population Apoptotic (%): 36%
  Population Fragmented Nuclei (%): 1%
  Population Healthy Nuclei (%): 87%
  Population Hoechst High Intensity Objects (%): 3%
  Population Membrane Permeable-Phenotype (%): 33%
  Population Mitochondria Different-Phenotype (%): 5%
  Population Mitotic Cells (%): 63%
  Population Normal (%): 96%
  Population Pyknosed Nuclei (%): 10%
  Population Tubulin-Different-Phenotype (%): 26%
  Total Cell Count: 187
[2]
  Population Apoptotic (%): 14%
  Population Fragmented Nuclei (%): 13%
  Population Healthy Nuclei (%): 78%
  Population Hoechst High Intensity Objects (%): 16%
  Population Membrane Permeable-Phenotype (%): 30%
  Population Mitochondria Different-Phenotype (%): 24%
  Population Mitotic Cells (%): 85%
  Population Normal (%): 83%
  Population Pyknosed Nuclei (%): 7%
  Population Tubulin-Different-Phenotype (%): 18%
  Total Cell Count: 101
[3]
  Population Apoptotic (%): 83%
  Population Fragmented Nuclei (%): 4%
  Population Healthy Nuclei (%): 92%
  Population Hoechst High Intensity Objects (%): 3%
  Population Membrane Permeable-Phenotype (%): 8%
  Population Mitochondria Different-Phenotype (%): 22%
  Population Mitotic Cells (%): 16%
  Population Normal (%): 96%
  Population Pyknosed Nuclei (%): 3%
  Population Tubulin-Different-Phenotype (%): 22%
  Total Cell Count: 311
[4]
  Population Apoptotic (%): 0%
  Population Fragmented Nuclei (%): 8%
  Population Healthy Nuclei (%): 91%
  Population Hoechst High Intensity Objects (%): 15%
  Population Membrane Permeable-Phenotype (%): 12%
  Population Mitochondria Different-Phenotype (%): 24%
  Population Mitotic Cells (%): 0%
  Population Normal (%): 84%
  Population Pyknosed Nuclei (%): 0%
  Population Tubulin-Different-Phenotype (%): 16%
  Total Cell Count: 336
[5]
  Population Apoptotic (%): 18%
  Population Fragmented Nuclei (%): 2%
  Population Healthy Nuclei (%): 83%
  Population Hoechst High Intensity Objects (%): 2%
  Population Membrane Permeable-Phenotype (%): 21%
  Population Mitochondria Different-Phenotype (%): 11%
  Population Mitotic Cells (%): 81%
  Population Normal (%): 97%
  Population Pyknosed Nuclei (%): 14%
  Population Tubulin-Different-Phenotype (%): 17%
  Total Cell Count: 250
[6]
  Population Apoptotic (%): 27%
  Population Fragmented Nuclei (%): 10%
  Population Healthy Nuclei (%): 79%
  Population Hoechst High Intensity Objects (%): 14%
  Population Membrane Permeable-Phenotype (%): 19%
  Population Mitochondria Different-Phenotype (%): 22%
  Population Mitotic Cells (%): 72%
  Population Normal (%): 85%
  Population Pyknosed Nuclei (%): 10%
  Population Tubulin-Different-Phenotype (%): 11%
  Total Cell Count: 114
[7]
  Population Apoptotic (%): 33%
  Population Fragmented Nuclei (%): 2%
  Population Healthy Nuclei (%): 95%
  Population Hoechst High Intensity Objects (%): 3%
  Population Membrane Permeable-Phenotype (%): 5%
  Population Mitochondria Different-Phenotype (%): 20%
  Population Mitotic Cells (%): 66%
  Population Normal (%): 96%
  Population Pyknosed Nuclei (%): 2%
  Population Tubulin-Different-Phenotype (%): 26%
  Total Cell Count: 221
[8]
  Population Apoptotic (%): 83%
  Population Fragmented Nuclei (%): 4%
  Population Healthy Nuclei (%): 89%
  Population Hoechst High Intensity Objects (%): 7%
  Population Membrane Permeable-Phenotype (%): 8%
  Population Mitochondria Different-Phenotype (%): 31%
  Population Mitotic Cells (%): 16%
  Population Normal (%): 92%
  Population Pyknosed Nuclei (%): 5%
  Population Tubulin-Different-Phenotype (%): 14%
  Total Cell Count: 231

## O=C(Nc1ccc(Cl)cc1)Nc1cccc(-c2cccc(N3CCCC3)n2)c1
[1]
  Population Apoptotic (%): 44%
  Population Fragmented Nuclei (%): 11%
  Population Healthy Nuclei (%): 79%
  Population Hoechst High Intensity Objects (%): 10%
  Population Membrane Permeable-Phenotype (%): 7%
  Population Mitochondria Different-Phenotype (%): 7%
  Population Mitotic Cells (%): 55%
  Population Normal (%): 89%
  Population Pyknosed Nuclei (%): 9%
  Population Tubulin-Different-Phenotype (%): 7%
  Total Cell Count: 158
[2]
  Population Apoptotic (%): 25%
  Population Fragmented Nuclei (%): 17%
  Population Healthy Nuclei (%): 76%
  Population Hoechst High Intensity Objects (%): 7%
  Population Membrane Permeable-Phenotype (%): 10%
  Population Mitochondria Different-Phenotype (%): 8%
  Population Mitotic Cells (%): 75%
  Population Normal (%): 92%
  Population Pyknosed Nuclei (%): 6%
  Population Tubulin-Different-Phenotype (%): 12%
  Total Cell Count: 83
[3]
  Population Apoptotic (%): 58%
  Population Fragmented Nuclei (%): 10%
  Population Healthy Nuclei (%): 65%
  Population Hoechst High Intensity Objects (%): 10%
  Population Membrane Permeable-Phenotype (%): 80%
  Population Mitochondria Different-Phenotype (%): 12%
  Population Mitotic Cells (%): 41%
  Population Normal (%): 89%
  Population Pyknosed Nuclei (%): 24%
  Population Tubulin-Different-Phenotype (%): 82%
  Total Cell Count: 109
[4]
  Population Apoptotic (%): 72%
  Population Fragmented Nuclei (%): 3%
  Population Healthy Nuclei (%): 78%
  Population Hoechst High Intensity Objects (%): 7%
  Population Membrane Permeable-Phenotype (%): 69%
  Population Mitochondria Different-Phenotype (%): 7%
  Population Mitotic Cells (%): 27%
  Population Normal (%): 92%
  Population Pyknosed Nuclei (%): 17%
  Population Tubulin-Different-Phenotype (%): 74%
  Total Cell Count: 69
[5]
  Population Apoptotic (%): 41%
  Population Fragmented Nuclei (%): 6%
  Population Healthy Nuclei (%): 83%
  Population Membrane Permeable-Phenotype (%): 5%
  Population Mitotic Cells (%): 58%
  Population Pyknosed Nuclei (%): 9%
  Population Tubulin-Different-Phenotype (%): 3%
[6]
  Population Apoptotic (%): 20%
  Population Fragmented Nuclei (%): 18%
  Population Healthy Nuclei (%): 75%
  Population Hoechst High Intensity Objects (%): 6%
  Population Membrane Permeable-Phenotype (%): 7%
  Population Mitochondria Different-Phenotype (%): 3%
  Population Mitotic Cells (%): 80%
  Population Normal (%): 93%
  Population Pyknosed Nuclei (%): 6%
  Population Tubulin-Different-Phenotype (%): 12%
  Total Cell Count: 94
[7]
  Population Apoptotic (%): 83%
  Population Fragmented Nuclei (%): 17%
  Population Healthy Nuclei (%): 54%
  Population Hoechst High Intensity Objects (%): 21%
  Population Membrane Permeable-Phenotype (%): 53%
  Population Mitochondria Different-Phenotype (%): 13%
  Population Mitotic Cells (%): 16%
  Population Normal (%): 78%
  Population Pyknosed Nuclei (%): 28%
  Population Tubulin-Different-Phenotype (%): 61%
  Total Cell Count: 131
[8]
  Population Apoptotic (%): 72%
  Population Fragmented Nuclei (%): 13%
  Population Hoechst High Intensity Objects (%): 25%
  Population Membrane Permeable-Phenotype (%): 46%
  Population Mitochondria Different-Phenotype (%): 15%
  Population Mitotic Cells (%): 27%
  Population Normal (%): 74%
  Population Pyknosed Nuclei (%): 31%
  Population Tubulin-Different-Phenotype (%): 46%
  Total Cell Count: 81
[9]
  Population Apoptotic (%): 30%
  Population Fragmented Nuclei (%): 4%
  Population Healthy Nuclei (%): 88%
  Population Hoechst High Intensity Objects (%): 6%
  Population Membrane Permeable-Phenotype (%): 1%
  Population Mitochondria Different-Phenotype (%): 5%
  Population Mitotic Cells (%): 69%
  Population Normal (%): 93%
  Population Pyknosed Nuclei (%): 6%
  Population Tubulin-Different-Phenotype (%): 2%
  Total Cell Count: 245
[10]
  Population Apoptotic (%): 50%
  Population Fragmented Nuclei (%): 8%
  Population Healthy Nuclei (%): 83%
  Population Hoechst High Intensity Objects (%): 5%
  Population Membrane Permeable-Phenotype (%): 4%
  Population Mitochondria Different-Phenotype (%): 9%
  Population Mitotic Cells (%): 50%
  Population Normal (%): 94%
  Population Pyknosed Nuclei (%): 7%
  Population Tubulin-Different-Phenotype (%): 12%
  Total Cell Count: 110
[11]
  Population Apoptotic (%): 91%
  Population Fragmented Nuclei (%): 21%
  Population Healthy Nuclei (%): 33%
  Population Hoechst High Intensity Objects (%): 31%
  Population Membrane Permeable-Phenotype (%): 31%
  Population Mitochondria Different-Phenotype (%): 29%
  Population Mitotic Cells (%): 8%
  Population Normal (%): 68%
  Population Pyknosed Nuclei (%): 44%
  Population Tubulin-Different-Phenotype (%): 33%
  Total Cell Count: 221
[12]
  Population Apoptotic (%): 87%
  Population Fragmented Nuclei (%): 19%
  Population Healthy Nuclei (%): 26%
  Population Hoechst High Intensity Objects (%): 39%
  Population Membrane Permeable-Phenotype (%): 40%
  Population Mitochondria Different-Phenotype (%): 25%
  Population Mitotic Cells (%): 12%
  Population Normal (%): 60%
  Population Pyknosed Nuclei (%): 53%
  Population Tubulin-Different-Phenotype (%): 48%
  Total Cell Count: 108
